Test results published in ChEMBL document CHEMBL1135705, “Correlation of the antibacterial activities of cationic peptide antibiotics and cationic steroid antibiotics” (2002).
Values after ≈ are worked out from the molar mass of the structure shown.

What was measured:
[1] = system: Escherichia coli; assay: Antibacterial activity against Gram-negative bacteria- Escherichia coli (ATCC 25922); assay type: functional
[2] = Compound was evaluated for minimum hemolytic concentration; assay type: functional
How it was run: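 Hemolysis was tested up to 200 µg/mL. Higher concentrations could not be used because of limited solubility.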

[3] = system: Streptococcus pyogenes; assay: Antibacterial activity against Gram-positive bacteria-Streptococcus pyogenes (ATCC 19615); assay type: functional
[4] = system: Salmonella typhimurium; assay: Antibacterial activity against Gram-negative bacteria -Salmonella Typhimurium (ATCC 14028); assay type: functional, Salmonella enterica subsp. enterica serovar Typhimurium; details: Salmonella enterica
[5] = system: Staphylococcus aureus; assay: Antibacterial activity against Gram-positive bacteria -S. aureus (ATCC 25923); assay type: functional

Structure (SMILES)	MIC [1] [µg/mL]	MHC [2] [µg/mL]	MIC [3] [µg/mL]	MIC [4] [µg/mL]	MIC [5] [µg/mL]
C[C@H](CCCNCCCNCCCN)[C@H]1CC[C@H]2[C@@H]3[C@H](OCCCN)CC4C[C@H](OCCCN)CC[C@]4(C)[C@H]3C[C@H](OCCCN)[C@]12C (stereo not given in full)	7.3 (≈ 10.7 µM)	> 200	1.6 (≈ 2.36 µM)	12 (≈ 17.7 µM)	2 (≈ 2.95 µM)
C[C@H](CCCN(CCCN)CCCN)[C@H]1CC[C@H]2[C@@H]3[C@H](OCCCN)CC4C[C@H](OCCCN)CC[C@]4(C)[C@H]3C[C@H](OCCCN)[C@]12C (stereo not given in full)	6.6 (≈ 9.72 µM)	> 200	3 (≈ 4.42 µM)	25 (≈ 36.8 µM)	4.6 (≈ 6.77 µM)
C[C@H](CCCO)[C@H]1CC[C@H]2[C@@H]3[C@H](OCCCN)CC4C[C@H](OCCCN)CC[C@]4(C)[C@H]3C[C@H](OCCCN)[C@]12C (stereo not given in full)	36 (≈ 63.6 µM)	100	4.2 (≈ 7.42 µM)	43 (≈ 76 µM)	2 (≈ 3.53 µM)
